According to ChEMBL document CHEMBL1125833, “Anxiolytic properties of certain annelated [1,2,4]triazolo[1,5-c]pyrimidin-5(6H)-ones” (J Med Chem, 1991):

Key:
[1] = molecular target: GABA-A receptor; anion channel; assay: Displacement of [3H]flunitrazepam (FNZ) from GABA-A benzodiazepine receptor in rat forebrain
[2] = system: Rattus norvegicus; assay: Compound tested for its effect on Nonconflict (VI) operant responding of rats at a dose of 3.0 mg/Kg administered perorally.; assay type: functional
Outline: (§1)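 Cook-Davidson conflict procedure in rats given oral doses. Rats lever-press for milk reward with shock (conflict, FR) and without shock (nonconflict, VI). Value is % change in response rate, with significance set at P < 0.05. The minimally effective oral dose is taken as the dose raising conflict responding or lowering VI responding.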

[3] = system: Rattus norvegicus; assay: Compound tested for its effect on conflict (FR) operant responding of rats at a dose of 3.0 mg/Kg administered perorally.; assay type: functional; outline: as §1
[4] = species on record: Rattus norvegicus; assay: Anxiolytic response measured by antagonism of pentylenetetrazole discriminative stimuli in rats.; assay type: functional
Outline: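 Rats trained to discriminate a subconvulsant dose of pentylenetetrazole (PTZ) from vehicle. Test compound given 30 min before the PTZ dose. Antagonism of the PTZ stimulus is scored as the anxiolytic response. ED50 values by probit analysis, with 95% confidence limits.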

[5] = system: Rattus norvegicus; assay: Compound tested for its effect on Nonconflict (VI) operant responding of rats at a dose of 1.0 mg/Kg administered perorally.; assay type: functional; outline: as §1
[6] = system: Rattus norvegicus; assay: Minimal effective oral dose to cause VI response decrement in rats.; assay type: functional; outline: as §1
[7] = system: Rattus norvegicus; assay: Minimal effective oral dose to cause increase in conflict response in rats after po administration.; assay type: functional; outline: as §1
[8] = molecular target: GABA-A receptor; anion channel (Rattus norvegicus) (UniProt O09028+P15431+P18506+P18508+P19969+P20236+P23574+P23576+P28471+P28473+P30191+P62813+P63079+P63138+Q91ZM7+Q9ES14); assay: GABA ratio measured by the IC50 in the absence of GABA compared to the IC50 in the presence of GABA in rats.
Outline: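 Modified [3H]flunitrazepam binding in rat forebrain, with IC50 measured with and without GABA. Ratio = IC50 without GABA divided by IC50 with GABA.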

[9] = system: Rattus norvegicus; assay: Compound tested for its effect on conflict (FR) operant responding of rats at a dose of 1.0 mg/Kg administered perorally.; assay type: functional; outline: as §1
[10] = system: Rattus norvegicus; assay: Interaction with ethanol in Rotarod performance at a dose of 0 mg/Kg in rats.; assay type: functional
Outline: (§2)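 Rotorod test of ethanol interaction in male Wistar (Crl:(WI)BR) rats, 130–160 g. Vehicle or test compound (0, 1, 3, 10 mg/kg) given orally 30 min before ethanol. Graded ethanol doses given ip 30 min before rotorod testing. Ethanol ED50 reported with confidence limits, P < 0.05.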

[11] = system: Rattus norvegicus; assay: Interaction with ethanol in Rotarod performance at a dose of 1 mg/Kg in rats.; assay type: functional; outline: as §2
[12] = system: Rattus norvegicus; assay: Interaction with ethanol in Rotarod performance at a dose of 3 mg/Kg in rats.; assay type: functional; outline: as §2
[13] = system: Rattus norvegicus; assay: Compound tested for its effect on conflict (FR) operant responding of rats at a dose of 10.0 mg/Kg administered perorally.; assay type: functional; outline: as §1
[14] = system: Rattus norvegicus; assay: Compound tested for its effect on Nonconflict (VI) operant responding of rats at a dose of 10.0 mg/Kg administered perorally.; assay type: functional; outline: as §1
[15] = system: Rattus norvegicus; assay: Minimal effective oral dose to cause ethanol interaction in rats.; assay type: functional; outline: as §2
[16] = system: Rattus norvegicus; assay: Interaction with ethanol in Rotarod performance at a dose of 10 mg/Kg in rats.; assay type: functional; outline: as §2
[17] = system: Rattus norvegicus; assay: Compound tested for its effect on Nonconflict(VI) operant responding of rats at a dose of 10.0 mg/kg administered perorally.; assay type: functional; details: route oral; outline: as §1
[18] = system: Rattus norvegicus; assay: Compound tested for its effect on Nonconflict(VI) operant responding of rats at a dose of 30.0 mg/kg administered perorally.; assay type: functional; details: route oral; outline: as §1
[19] = system: Rattus norvegicus; assay: Compound tested for its effect on conflict(FR) operant responding of rats at a dose of 10.0 mg/kg administered perorally.; assay type: functional; details: route oral; outline: as §1
[20] = system: Rattus norvegicus; assay: Compound tested for its effect on conflict(FR) operant responding of rats at a dose of 30.0 mg/kg administered perorally.; assay type: functional; details: route oral; outline: as §1
[21] = system: Rattus norvegicus; assay: Compound tested for its effect on Nonconflict(VI) operant responding of rats at a dose of 1.0 mg/kg administered perorally.; assay type: functional; details: route oral; outline: as §1
[22] = system: Rattus norvegicus; assay: Compound tested for its effect on Nonconflict(VI) operant responding of rats at a dose of 3.0 mg/kg administered perorally.; assay type: functional; details: route oral; outline: as §1
[23] = system: Rattus norvegicus; assay: Compound tested for its effect on conflict(FR) operant responding of rats at a dose of 1.0 mg/kg administered perorally.; assay type: functional; details: route oral; outline: as §1
[24] = system: Rattus norvegicus; assay: Compound tested for its effect on conflict(FR) operant responding of rats at a dose of 3.0 mg/kg administered perorally.; assay type: functional; details: route oral; outline: as §1

NC(Cc1ccccc1)C(=O)N1CCc2nc(O)n3nc(-c4ccccc4F)nc3c2C1 (stereo not drawn)
IC50 [1]: > 100 nM

Oc1nc2c(c3nc(-c4ccccc4Cl)nn13)CN(Cc1ccccc1)CC2
IC50 [1]: 1.7 nM | Change in response rate [2]: -40% | Change in response rate [3]: 58% | ED50 [4]: 0.5 mg/kg | Change in response rate [5]: 1% | MED [6]: 3 mg/kg | MED [7]: 3 mg/kg | GABA ratio [8]: 1.4 | Change in response rate [9]: 18%

Oc1nc2c(c3nc(-c4ccccc4)nn13)CN(Cc1ccccc1)CC2
IC50 [1]: 2.19 nM | ED50 [10]: 1320 mg/kg | ED50 [11]: 984 mg/kg | ED50 [12]: 832 mg/kg | Change in response rate [2]: -4% | Change in response rate [13]: 367% | Change in response rate [3]: 167% | ED50 [4]: 2.6 mg/kg | Change in response rate [5]: 0% | Change in response rate [14]: 12% | MED [15]: 1 mg/kg | MED [7]: 3 mg/kg | GABA ratio [8]: 1.4 | ED50 [16]: 563 mg/kg | Change in response rate [9]: 35%

Oc1nc2c(c3nc(-c4ccccc4F)nn13)CCC2
IC50 [1]: 4.7 nM

O=C(c1ccccc1)N1CCc2nc(O)n3nc(-c4ccccc4F)nc3c2C1
IC50 [1]: 50 nM

NC(=O)N1CCc2nc(O)n3nc(-c4ccccc4F)nc3c2C1
IC50 [1]: 67 nM | GABA ratio [8]: 0.74

Oc1nc2ccc(Cl)cc2c2nc(-c3ccccc3F)nn12
IC50 [1]: 0.5 nM | GABA ratio [8]: 0.79

CCOC(=O)N1CCc2nc(O)n3nc(-c4ccccc4F)nc3c2C1
IC50 [1]: 12.1 nM | GABA ratio [8]: 1.1

O=S(=O)(c1cccnc1)N1CCc2nc(O)n3nc(-c4ccccc4F)nc3c2C1
IC50 [1]: 5.34 nM | GABA ratio [8]: 1.3

Oc1nc2c(c3nc(-c4ccc(F)cc4)nn13)CN(Cc1ccccc1)CC2
IC50 [1]: 5.35 nM | Change in response rate [17]: -17% | Change in response rate [18]: -38% | Change in response rate [19]: 30% | Change in response rate [20]: 372% | ED50 [4]: 2.55 mg/kg | MED [6]: 30 mg/kg | MED [7]: 30 mg/kg | GABA ratio [8]: 1.7

Oc1nc2c(c3nc(-c4ccccc4F)nn13)CN(Cc1ccncc1)CC2
IC50 [1]: 1.89 nM | GABA ratio [8]: 1.14

O=C(Nc1ccccc1)N1CCc2nc(O)n3nc(-c4ccccc4F)nc3c2C1
IC50 [1]: 67 nM

Oc1nc2c(c3nc(-c4ccccc4F)nn13)CN(Cc1ccccc1)CC2
IC50 [1]: 0.44 nM | Change in response rate [21]: 0% | Change in response rate [17]: -44% | Change in response rate [22]: -13% | Change in response rate [18]: -52% | Change in response rate [23]: 19% | Change in response rate [19]: 206% | Change in response rate [24]: 173% | Change in response rate [20]: 282% | ED50 [4]: 0.66 mg/kg | MED [6]: 30 mg/kg | MED [7]: 10 mg/kg | GABA ratio [8]: 1.06

Cc1ccc(S(=O)(=O)N2CCc3nc(O)n4nc(-c5ccccc5F)nc4c3C2)cc1
IC50 [1]: 1.77 nM | GABA ratio [8]: 0.99

CN1C(=O)CN=C(c2ccccc2)c2cc(Cl)ccc21 [DIAZEPAM]
Change in response rate [17]: 30% | Change in response rate [22]: 4% | Change in response rate [18]: -2% | Change in response rate [19]: 425% | Change in response rate [24]: 159% | Change in response rate [20]: 257% | ED50 [4]: 1.23 mg/kg | MED [6]: 10 mg/kg | MED [15]: 5 mg/kg | MED [7]: 10 mg/kg

Oc1nc2c(c3nc(-c4ccccc4F)nn13)CN(CCc1ccccc1)CC2
IC50 [1]: 28 nM
